Laboratory results: ChEMBL document CHEMBL4017537, “Discovery of a Potent and Specific M. tuberculosis Leucyl-tRNA Synthetase Inhibitor: (S)-3-(Aminomethyl)-4-chloro-7-(2-hydroxyethoxy)benzo[c][1,2]oxaborol-1(3H)-ol (GSK656)” (J Med Chem, 2017)
pEC50, pIC50: −log10 of the molar value. In brackets after ≈: the same amount, converted by molar mass.

Columns and labels:
cytoplasmic LeuRS = assay: Selectivity index, ratio of EC50 for inhibition of cytoplasmic LeuRS in HepG2 cells assessed as reduction in protein synthesis to MIC for Mycobacterium tuberculosis H37Rv; type: toxicity, cell-based; settings: human, read-out: Selectivity Index
How it was run: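 Ratio of HepG2 protein-synthesis EC50 to MIC against M. tuberculosis H37Rv.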

[1] = system: Mycobacterium tuberculosis; assay: Antimicrobial activity against Mycobacterium tuberculosis H37Rv; type: functional
[2] = target: T1, Leucine--tRNA ligase, mitochondrial (Homo sapiens, UniProt Q15031); assay: Inhibition of human N-terminal 6His-tagged mitochondrial LeuRS expressed in Escherichia coli BL21(DE3) assessed as L-[14C]leucine incorporation in to Escherichia coli tRNA after 20 mins by liquid scintillation counting analysis
T1 sequence (Q15031 whole entry): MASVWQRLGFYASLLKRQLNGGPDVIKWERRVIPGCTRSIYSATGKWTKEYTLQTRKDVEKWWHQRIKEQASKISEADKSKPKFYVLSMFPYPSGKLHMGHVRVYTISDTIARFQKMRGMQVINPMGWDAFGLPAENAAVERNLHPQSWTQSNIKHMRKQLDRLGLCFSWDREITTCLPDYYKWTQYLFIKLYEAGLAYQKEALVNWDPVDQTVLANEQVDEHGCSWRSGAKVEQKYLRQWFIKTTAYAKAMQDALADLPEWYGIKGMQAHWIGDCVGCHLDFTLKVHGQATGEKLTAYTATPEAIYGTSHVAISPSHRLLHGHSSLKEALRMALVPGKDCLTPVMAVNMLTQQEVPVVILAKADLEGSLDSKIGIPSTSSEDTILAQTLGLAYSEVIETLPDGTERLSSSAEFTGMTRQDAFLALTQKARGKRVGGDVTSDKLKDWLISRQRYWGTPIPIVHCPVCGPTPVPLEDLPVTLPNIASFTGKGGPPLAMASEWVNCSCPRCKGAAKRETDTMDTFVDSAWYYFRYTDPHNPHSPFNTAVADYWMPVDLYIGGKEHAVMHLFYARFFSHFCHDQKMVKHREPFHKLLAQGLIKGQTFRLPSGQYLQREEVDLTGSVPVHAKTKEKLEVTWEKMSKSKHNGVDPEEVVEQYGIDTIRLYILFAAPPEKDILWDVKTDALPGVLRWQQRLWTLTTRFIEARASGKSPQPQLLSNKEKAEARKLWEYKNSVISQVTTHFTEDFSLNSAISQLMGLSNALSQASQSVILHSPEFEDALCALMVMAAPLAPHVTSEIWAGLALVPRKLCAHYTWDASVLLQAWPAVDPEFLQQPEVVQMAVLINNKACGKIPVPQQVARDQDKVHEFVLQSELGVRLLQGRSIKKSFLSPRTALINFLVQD
How it was run: (§1)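 N-terminal His6-tagged LeuRS expressed in E. coli BL21(DE3), codon-optimized. 50 mM HEPES-KOH pH 8.0, 30 mM MgCl2, 30 mM KCl, 13 μM L-[14C]leucine, 15 μM tRNA (E. coli total; brewer's yeast for human cytoplasmic enzyme), 0.02% BSA, 1 mM DTT, 30 °C. Inhibitor preincubated 20 min, started with 4 mM ATP, TCA-quenched after 7 min, filtered, scintillation counted; four-parameter logistic IC50.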

[3] = target: Leucine--tRNA ligase, cytoplasmic (Homo sapiens, UniProt Q9P2J5); assay: Inhibition of cytoplasmic LeuRS in human HepG2 cells assessed as reduction in protein synthesis preincubated for 48 hrs followed by L-[14C]leucine addition measured after 3 hrs by liquid scintillation counting analysis; type: cell-based
Chain of Leucine--tRNA ligase, cytoplasmic (Q9P2J5 whole entry): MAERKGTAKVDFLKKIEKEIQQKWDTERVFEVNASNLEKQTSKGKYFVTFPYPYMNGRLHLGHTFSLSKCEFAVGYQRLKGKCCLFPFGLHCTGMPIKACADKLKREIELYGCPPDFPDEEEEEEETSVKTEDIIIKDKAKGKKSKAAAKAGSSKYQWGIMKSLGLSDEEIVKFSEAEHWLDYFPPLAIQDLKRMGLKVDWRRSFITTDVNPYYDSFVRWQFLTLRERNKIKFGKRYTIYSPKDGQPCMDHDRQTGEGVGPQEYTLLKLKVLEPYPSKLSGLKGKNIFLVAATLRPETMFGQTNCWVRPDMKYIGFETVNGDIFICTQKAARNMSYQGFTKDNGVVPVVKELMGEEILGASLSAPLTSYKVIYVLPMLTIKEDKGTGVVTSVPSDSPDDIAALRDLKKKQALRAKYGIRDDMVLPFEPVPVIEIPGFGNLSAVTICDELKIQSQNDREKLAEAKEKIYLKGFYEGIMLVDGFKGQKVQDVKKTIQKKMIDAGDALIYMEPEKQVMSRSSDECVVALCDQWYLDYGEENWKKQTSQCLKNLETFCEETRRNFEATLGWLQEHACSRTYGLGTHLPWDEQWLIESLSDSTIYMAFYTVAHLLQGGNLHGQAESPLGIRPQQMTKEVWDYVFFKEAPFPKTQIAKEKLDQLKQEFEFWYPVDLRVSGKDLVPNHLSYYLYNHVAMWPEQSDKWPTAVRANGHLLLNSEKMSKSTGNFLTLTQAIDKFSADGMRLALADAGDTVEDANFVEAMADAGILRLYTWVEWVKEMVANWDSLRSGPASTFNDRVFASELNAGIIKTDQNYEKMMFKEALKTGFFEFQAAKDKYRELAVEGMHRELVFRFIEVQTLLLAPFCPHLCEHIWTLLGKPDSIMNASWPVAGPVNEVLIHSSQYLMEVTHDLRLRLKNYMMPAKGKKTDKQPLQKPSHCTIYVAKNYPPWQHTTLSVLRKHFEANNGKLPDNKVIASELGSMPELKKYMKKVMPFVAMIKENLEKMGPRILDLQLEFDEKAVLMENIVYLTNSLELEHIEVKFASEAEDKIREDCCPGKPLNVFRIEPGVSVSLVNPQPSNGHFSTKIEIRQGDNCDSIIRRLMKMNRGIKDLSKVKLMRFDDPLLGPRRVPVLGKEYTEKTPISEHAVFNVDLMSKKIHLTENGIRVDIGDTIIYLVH
How it was run: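 HepG2 cells in DMEM/10% FCS, 3000 cells/well, exposed to compound dilutions (0.5% DMSO final) for 48 h at 37 °C. Medium then replaced with fresh medium containing 0.5 μCi L-[14C]leucine and the same compound levels for 3 h. Cells trypsinised, precipitated in ice-cold 20% TCA, filtered, washed, scintillation counted; curve-fit EC50; mean of at least duplicates.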

[4] = system: Mycobacterium tuberculosis; assay: Antimicrobial activity against Mycobacterium tuberculosis H37Rv infected in C57BL/6J mouse assessed as 2 log reduction in bacterial load in lungs administered qd for 8 consecutive days starting on day 1 post infection measured 24 hrs post last dose; type: functional
HepG2 = assay: Cytotoxicity against human HepG2 cells assessed as reduction in cell viability after 48 hrs by CellTiter-Glo assay; type: cell-based; settings: HepG2, 48 h
How it was run: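 HepG2 cells seeded at 10 000/well in EMEM with 5% FCS and 2 mM glutamine. After 24 h, ten 1:2 serial compound dilutions (0.5% DMSO final) added in duplicate for 48 h. Read-out by CellTiter-Glo luminescence per table footnote; the method text also describes resazurin fluorescence (ex 515/em 590 nm). Sigmoidal variable-slope fit.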

Leucine--tRNA ligase = target: T2, Leucine--tRNA ligase (Mycobacterium tuberculosis (strain ATCC 25618 / H37Rv), UniProt P9WFV1); assay: Inhibition of Mycobacterium tuberculosis H37Rv N-terminal 6His-tagged LeuRS expressed in Escherichia coli BL21(DE3) assessed as L-[14C]leucine incorporation in to Escherichia coli tRNA after 20 mins by liquid scintillation counting analysis; how it was run: as §1
T2 sequence (P9WFV1 whole entry): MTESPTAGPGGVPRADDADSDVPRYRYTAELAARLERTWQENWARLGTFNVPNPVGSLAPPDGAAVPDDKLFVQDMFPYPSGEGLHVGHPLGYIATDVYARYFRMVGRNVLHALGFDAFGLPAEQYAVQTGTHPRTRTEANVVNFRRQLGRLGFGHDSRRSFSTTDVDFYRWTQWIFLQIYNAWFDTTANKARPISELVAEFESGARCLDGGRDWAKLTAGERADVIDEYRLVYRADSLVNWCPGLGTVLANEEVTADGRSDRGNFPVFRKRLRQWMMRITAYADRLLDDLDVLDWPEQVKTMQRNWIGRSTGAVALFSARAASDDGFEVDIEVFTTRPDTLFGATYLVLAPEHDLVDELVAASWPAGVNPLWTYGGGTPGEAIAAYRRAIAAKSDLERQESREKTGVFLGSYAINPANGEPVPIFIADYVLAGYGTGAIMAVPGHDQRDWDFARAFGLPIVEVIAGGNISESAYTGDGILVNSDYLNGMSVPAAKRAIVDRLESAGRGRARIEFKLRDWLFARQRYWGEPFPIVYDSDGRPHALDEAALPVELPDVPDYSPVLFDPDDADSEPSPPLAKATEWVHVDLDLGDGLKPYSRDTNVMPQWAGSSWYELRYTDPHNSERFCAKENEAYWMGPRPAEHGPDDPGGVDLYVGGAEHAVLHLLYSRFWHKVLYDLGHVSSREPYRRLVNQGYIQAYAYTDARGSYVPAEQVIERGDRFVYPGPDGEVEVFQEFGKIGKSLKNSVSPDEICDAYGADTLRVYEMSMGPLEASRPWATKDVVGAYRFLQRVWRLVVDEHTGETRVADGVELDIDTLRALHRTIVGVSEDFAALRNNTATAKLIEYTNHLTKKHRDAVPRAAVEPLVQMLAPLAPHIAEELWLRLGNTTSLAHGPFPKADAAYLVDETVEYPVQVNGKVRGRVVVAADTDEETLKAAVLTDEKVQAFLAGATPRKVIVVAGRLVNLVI

Q: For `Cl.NC[C@H]1OB(O)c2c(OCCO)ccc(Cl)c21`, which selectivity ratio (cytoplasmic LeuRS) is on record?
A: Its selectivity ratio is 1710.

Q: And the MIC [1]?
A: Its MIC is 0.08 µM.

Q: What about the pIC50 [2] of the same compound?
A: The pIC50 was less than 3.52.

Q: And the pEC50 [3]?
A: The pEC50 was 3.86.

Q: What about the ED99 [4] of the same compound?
A: Its ED99 is 0.4 mg/kg.

Q: What about the pEC50 (HepG2) of the same compound?
A: The pEC50 was 3.42.

Q: What about the pIC50 (Leucine--tRNA ligase) of the same compound?
A: The pIC50 was 6.70.

Q: For `CCOc1ccc(Br)c2c1B(O)O[C@@H]2CN`, which selectivity ratio (cytoplasmic LeuRS) is on record?
A: Its selectivity ratio is 305.

Q: And the MIC [1]?
A: Its MIC is 0.1 µM (≈ 0.0286 µg/mL).

Q: And the pIC50 [2]?
A: The pIC50 was less than 3.52.

Q: And the pEC50 [3]?
A: Its pEC50 is 4.52.

Q: What about the ED99 [4] of the same compound?
A: Its ED99 is less than 1 mg/kg.

Q: What about the pEC50 (HepG2) of the same compound?
A: Its pEC50 is 4.33.

Q: What about the pIC50 (Leucine--tRNA ligase) of the same compound?
A: The pIC50 was 7.12.
